# hERG protect: shields human hERG channel from block by proarrhythmic agents | hit rate 0.51% among 310,000 | activation (rescue from dofetilide block), less the hit threshold, % at 10 µM | AID 1511 | Q12809 | CHO-hERG, FluxOR thallium flux, dofetilide IC70 present;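 active = activation above the mean of controls blocked by dofetilide plus 5 SD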;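 also: thallium influx through hERG after potassium depolarization seen as dye fluorescence rise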
# Kir21 block: blocks the mouse Kir2.1 inward-rectifier potassium channel. P35561. HEK293-Kir2.1, FluxOR thallium flux fluorescence; stronger effect = lower value. B-score at 10 µM. hit rate 0.85% among 310,000. AID 1672;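 active = fluorescence ratio B-score at or below minus 3 SD of library scores, with starting-brightness B-score within 2 SD, cut at about -4.2 in these data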;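 also: channel flux triggered by added potassium and thallium sulfate stimulus; B-score of peak minus minimum fluorescence over baseline after thallium stimulus; more negative B-score means stronger Kir2.1 block with less thallium influx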
# KCNK3 block: human KCNK3 channel inhibition, primary screen | CHO-KCNK3 thallium flux, FluxOR fluorescence; stronger effect = lower value | O14649 | B-score at 10 µM | hit rate 0.84% among 340,000;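 active = B-score under library mean minus 4 SD, starting fluorescence ratio at most library mean plus 5 SD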;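 also: more negative B-score means stronger inhibition of thallium flux through KCNK3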
# KCNQ1 pot: human KCNQ1 channel potentiation or activation. P51787. CHO-K1 KCNQ1, thallium flux FluxOR fluorescence; stronger effect = higher value. B-score at 10 µM. hit rate 0.35% among 310,000;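 active = fluorescence ratio B-score, a plate-corrected score, at least three library SD, with initial intensity B-score within 5 SD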
# Target sequence (P51787 whole entry, looked up): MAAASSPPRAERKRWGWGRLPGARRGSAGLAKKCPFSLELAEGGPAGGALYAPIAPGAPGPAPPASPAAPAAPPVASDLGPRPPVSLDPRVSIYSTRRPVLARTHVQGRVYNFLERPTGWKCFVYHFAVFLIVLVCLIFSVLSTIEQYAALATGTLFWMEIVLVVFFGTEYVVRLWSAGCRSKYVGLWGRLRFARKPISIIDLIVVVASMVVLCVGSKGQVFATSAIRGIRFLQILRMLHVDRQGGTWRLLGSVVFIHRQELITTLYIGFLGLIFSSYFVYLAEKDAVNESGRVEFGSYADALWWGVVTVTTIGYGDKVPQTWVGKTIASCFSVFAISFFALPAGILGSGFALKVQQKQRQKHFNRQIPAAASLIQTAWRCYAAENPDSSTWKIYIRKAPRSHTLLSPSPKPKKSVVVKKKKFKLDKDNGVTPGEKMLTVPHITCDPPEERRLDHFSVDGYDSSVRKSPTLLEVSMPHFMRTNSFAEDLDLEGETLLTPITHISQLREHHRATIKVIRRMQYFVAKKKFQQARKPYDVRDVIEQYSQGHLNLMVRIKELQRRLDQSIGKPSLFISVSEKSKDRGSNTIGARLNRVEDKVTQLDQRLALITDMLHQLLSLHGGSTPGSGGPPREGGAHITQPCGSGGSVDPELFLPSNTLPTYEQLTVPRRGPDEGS
#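 Test system: CHO-K1 cells stably expressing KCNQ1 / Medium: assay buffer / Also added: depolarizing K+/Tl+ stimulus, K2SO4 and Tl2SO4 each 12.5 mM in 5x stock / Incubation: 90 min dye loading and 20 min compound exposure, both at room temperature / Signal: thallium influx via FluxOR fluorescence, kinetic imaging / Evaluation: B score of baseline-normalized fluorescence ratio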
# KCNQ1 inh: human KCNQ1 channel inhibition; B-score at 10 µM; P51787; hit rate 1.3% among 310,000; CHO-K1 KCNQ1, FluxOR thallium flux fluorescence; stronger effect = higher value;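 active = compounds whose thallium flux B-score, printed positive for inhibition, exceeds three library SD while starting fluorescence stays within three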;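 also: channel opened by potassium depolarization with thallium stimulus after 20 min compound exposure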
# KCNK9 block: blocks the human KCNK9 two-pore domain potassium channel | Q9NPC2 | HEK293 KCNK9, FluxOR thallium flux fluorescence; stronger effect = lower value | B-score at 10 µM | hit rate 1.2% among 310,000 | AID 488922;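 active = ratio B-score over 3 SD below the library mean, with starting fluorescence within 5 SD of its mean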;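 also: negative B-score means less thallium flux so channel inhibition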
# KCNK9 inh conf: confirmation of human KCNK9 potassium channel inhibitors; HEK293 KCNK9 cells, FluxOR thallium flux fluorescence; inhibition, % at 10 µM; hit rate 43% among 4,900; shares compounds with KCNK9 block; AID 492992;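 active = thallium signal inhibited by more than 5 SD of the compound-free buffer control wells, on both duplicate plates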;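 also: 0% = assay buffer control wells without compound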
# Kir2-1 spec: selectivity of KCNK9 modulators against mouse Kir2.1. shares compounds with KCNK9 block. Kir2.1 cells, FluxOR thallium flux fluorescence. inhibition, % at 10 µM. hit rate 4% among 4,900. AID 492993;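 active = thallium signal drop more than 5 SD beyond the mean of the no-compound control wells, seen in both duplicate plates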;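 also: signal is fluorescence rise after thallium addition divided by baseline fluorescence; plate controls were assay buffer only for no effect and full block by chlorpromazine control for full effect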
# HEK293 Tl ctr: second counter-screen for KCNK9 modulators: effect in non-induced cells. non-induced KCNK9-HEK293, FluxOR thallium flux. shares compounds with KCNK9 block. hit rate 40% among 4,900. inhibition, % at 10 µM;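 active = thallium signal drop beyond 5 SD of the untreated control mean, on both duplicate plates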;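 also: plate controls were buffer only IC0 wells for no effect and SID17386958 at its maximal inhibitory level for full effect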
# An asterisk follows results filed as active; i = inactive; / = not tested or not shown. Shown are actives, neighbours in structure and some others; about 3.7% of the full set was active somewhere.
SMILES,hERG protect,Kir21 block,KCNK3 block,KCNQ1 pot,KCNQ1 inh,KCNK9 block,KCNK9 inh conf,Kir2-1 spec,HEK293 Tl ctr
CCCC(C)c1oc(=O)cc(O)c1C (centres undefined),/,/,i,/,/,/,/,/,/
Cc1[nH]c2ccccc2c1/C=N/NC(=O)c1cc(-c2cccs2)[nH]n1,-10,1.2,i,i,i,-10*,i,i,i
Cc1ccc(S(=O)(=O)c2cccc(S(=O)(=O)N3CCCC3)c2)cc1S(=O)(=O)N1CCCC1,-8,-0.69,i,i,i,-16*,32%*,i,26%*
CC(=O)c1cccc(S(=O)(=O)NCCC(=O)NC2CCCCCC2)c1,/,/,i,/,/,/,/,/,/
CCOc1ccc(C2C(C(=O)c3ccco3)=C(O)C(=O)N2Cc2cccnc2)cc1 (centres undefined),-9,0.4,i,i,i,i,/,/,/
Cn1nc(-c2ccccc2)cc1NC(=O)C1CCCCC1,-5,0.2,i,i,i,i,/,/,/
CSc1ccc(C(=O)C2CCCN(C(=O)c3ccc4c(c3)OCO4)C2)cc1 (centres undefined),-5,0.11,i,i,i,i,i,i,i
CCN(CC(=O)Nc1c(F)cccc1F)C(=O)CNC(=O)c1cccc(C)c1,-1,-0.48,i,i,i,i,/,/,/
COc1cc(OC)nc(Oc2ccccc2C(=O)Oc2ccc(F)cc2Cl)n1,3,0.62,i,i,i,-9.1*,59%*,i,39%*
Cc1cc(C)n(-c2nc3ccccc3nc2N2CCCCCC2)n1,-7,-2,i,i,i,-9.9*,33%*,i,40%*
N/C(=N\OC(=O)CCC1CCCC1)c1cccc([N+](=O)[O-])c1,-9,-0.06,i,i,i,i,/,/,/
Cc1nn2c(NCc3ccccn3)cc(C(C)(C)C)nc2c1-c1ccccc1,-10,0.81,i,i,i,i,i,i,i
COc1ccc(C(=O)C2CCCN(C(=O)c3ccc(C(C)=O)s3)C2)c(C)c1 (centres undefined),-13,-0.01,i,i,i,i,i,i,i
COc1ccc(COc2ccsc2C(=O)Nc2ccc(Cl)cc2)cc1,-11,-0.28,i,i,i,-9*,44%*,i,26%*
CCOC(=O)C1CCCN(Cc2cc(=O)oc3cc(C)c(C(C)C)cc23)C1 (centres undefined),-11,-1.8,i,i,i,-9.2*,52%*,i,42%*
CC(C)N(Cc1ccccc1)C(=O)COc1ccccc1,-1,0.24,i,i,i,i,/,/,/
CC(=O)Nc1ccccc1N(C)S(=O)(=O)c1ccc(C)cc1,-8,-0.16,i,i,i,-8.3*,i,i,i
COc1ccccc1/C=C/C=C(\C#N)C(=O)NC(C)c1ccccc1 (centres undefined),-9,-0.07,i,i,i,i,i,i,i
CCOC(=O)C1CCN(C(=O)c2oc3ccc(S(=O)(=O)N4CC(C)CC(C)C4)cc3c2C)CC1 (centres undefined),-6,0.41,i,i,i,i,i,i,i
O=c1c2ccccc2[nH]c(=S)n1CCCN1CCC(Cc2ccccc2)CC1,-12,-1.2,i,i,i,i,i,i,i
CC1OC(OC2C(OC3C(O[C@H]4CC[C@]5(C)C6C=C[C@]78OC[C@@]9(CC[C@@H](C)[C@H](C)C97)[C@H](O)C[C@@]8(C)[C@]6(C)CC[C@H]5C4(C)C)OC(C)C(O)C3O)OC(CO)C(O)C2O)C(O)C(O)C1O (some centres undefined),-48,-11,/,i,i,i,/,/,/
Cc1ccc2c(Cl)c(C)c(N3CCCCC3)nc2n1,-6,-1.2,i,i,i,i,i,i,i
CCOc1ccc(N2CC(C(=O)Nc3ccccc3C(=O)NC3CC3)CC2=O)cc1 (centres undefined),-4,-0.16,i,i,i,i,/,/,/
CCN(CC)C(=O)N1c2ccccc2C=Cc2ccccc21,-10,-0.74,i,i,i,-8.2*,42%*,i,30%*
Nc1nc(-c2ccccn2)nc(N)c1Cc1ccccc1F,-10,-0.43,i,i,i,i,/,/,/
SMILES,hERG protect,Kir21 block,KCNK3 block,KCNQ1 pot,KCNQ1 inh,KCNK9 block,KCNK9 inh conf,Kir2-1 spec,HEK293 Tl ctr
COc1cc(OC)c2c(O)c3c(c(-c4c5c(c(O)c6c(OC)cc(OC)cc46)CO[C@@H](C)[C@H]5O)c2c1)[C@H](O)[C@H](C)OC3,-6,-1.4,i,i,i,i,i,i,i
NNc1nc(-c2ccccc2)c2ccccc2n1,-22,-0.96,i,i,i,i,/,/,/
O=C(O)C1C2C=CC(C2)C1C(=O)NCc1ccc(Cl)c(Cl)c1 (centres undefined),-7,1.4,i,i,i,i,/,/,/
Cc1ccc(CN2CCN(/N=C/C(Br)=C\c3ccccc3)CC2)cc1,2,-0.37,i,16*,i,i,i,i,i
COc1cccc(CNCc2ccc(OC)cc2OC)c1,-7,-1.9,i,i,i,i,/,/,/
Cn1cc(Br)c(-c2cccc(NC(=O)CC(C)(C)CC(=O)O)c2)n1,-5,0.41,i,i,i,i,/,/,/
CC(C)(C)NC(=S)NC(=O)C12CCC3CC(CC(C3)C1)C2,-2,-1.2,i,i,i,i,i,i,i
COC(=O)c1ccccc1NC(=O)C1CCN(S(=O)(=O)c2cc(C)ccc2OC)CC1,-15,0.8,i,i,i,i,/,/,/
O=C(O)C(c1ccccc1)N1C(=O)/C(=C\c2ccc(-c3ccccc3Cl)o2)SC1=S (centres undefined),-12,3.8,i,i,i,i,i,i,i
c1ccc(SCCN2CCN(c3ccccc3)CC2)cc1,-8,0.53,i,i,i,i,i,i,i
CCOc1ccc2nc(N(CCN(CC)CC)C(=O)/C=C/c3cccs3)sc2c1,-16,-0.03,i,i,i,i,/,/,/
CC[n+]1c(/C=C/N(C)c2ccccc2)n(-c2ccccc2)c2ccc(-c3nc4ccccc4s3)cc21,-31,-7*,-9.7*,i,15*,-16*,90%*,78%*,76%*
COC1CCCCC1Nc1cccc(SC)c1 (centres undefined),-2,-0.28,i,i,i,i,i,i,i
CN(C)CC/C=C1/c2ccc(F)cc2Sc2ccc(Cl)cc21,-18,-6.9*,i,i,i,i,i,50%*,i

# Screening data: PubChem BioAssay, Johns Hopkins Ion Channel Center
